Screens deposited in PubChem BioAssay by several laboratories.
The entries come from a sample that favours hits as a whole.
ROMK mod = ROMK potassium channel modulators, primary screen, cell-based, thallium flux, MLSMR library | 130,000 tested, 2% active | B-score at 10 µM | Tet-inducible ROMK, thallium flux fluorescence; actives lie on both sides | AID 1918, 2009 | ATP-sensitive inward rectifier potassium channel 1 (Homo sapiens), P48048;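 active = signal ratio slope over the read window, or its plate-corrected B-score, at least 3 SD from the plate mean, either direction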;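 note: B-score of the F/F0 ratio slope over 7 to 12 s after thallium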
Target sequence (P48048 whole entry, looked up): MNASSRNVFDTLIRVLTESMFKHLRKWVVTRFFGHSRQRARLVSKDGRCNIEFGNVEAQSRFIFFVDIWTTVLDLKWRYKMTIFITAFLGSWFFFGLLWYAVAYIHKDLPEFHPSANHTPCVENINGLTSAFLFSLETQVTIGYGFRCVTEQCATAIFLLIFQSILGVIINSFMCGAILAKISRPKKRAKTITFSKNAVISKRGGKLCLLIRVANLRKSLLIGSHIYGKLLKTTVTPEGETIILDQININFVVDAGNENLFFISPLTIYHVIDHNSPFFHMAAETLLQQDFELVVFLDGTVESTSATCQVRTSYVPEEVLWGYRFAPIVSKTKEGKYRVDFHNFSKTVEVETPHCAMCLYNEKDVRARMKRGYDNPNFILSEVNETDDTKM
Pf gametocyte = late stage P. falciparum gametocyte viability inhibitors, primary screen, ATP luminescence, HTS; P. falciparum stage V gametocytes, 24 h; AID 743093, 2013; inhibition, % at 10.9 µM; 150,000 tested, 0.065% active;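 active = inhibition above the mean plus 3 SD of compounds within the control limits, set per campaign, cut at about 38% in these data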;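 note: 0% = DMSO wells and 100% = medium only without gametocytes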
Biofilm kill mix = clotrimazole potentiators killing C. albicans biofilm, primary screen, 4-compound mixtures; C. albicans biofilm persisters + clotrimazole, fluorescence viability; primary screen in compound mixtures of four per well; inhibition, % at 7.6 µM; 120,000 tested, 0.02% active;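 active = inhibition above 30.3% in the primary screen of four-compound pools, then above 30% when the compound was retested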;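 note: compounds exposed to preformed 24 h biofilms for 48 h; 0% = untreated biofilm control and 100% = clotrimazole plus chlorhexidine kill blank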
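Probe or stimulus – Clotrimazole 50 µg/mL co-treatment · System – C. albicans biofilms · Schedule – 24 h biofilm formation, then 48 h compound exposure, 37 °C · Evaluation – percent inhibition of biofilm viability · Technique – 2-h Alamar Blue fluorescence, 535/590 nm excitation/emission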
ROMK hit retest = ROMK channel modulator hit retest, confirmation, cell-based, thallium flux, duplicate, resupplied hits | AID 1917, 2009 | fluorescence ratio; hits give low values | shares compounds with ROMK mod | 3,000 tested, 54% active | normalized thallium flux (F/F0 slope) at 10 µM;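 active = Flux at 10 µM at least 3 SD below or above vehicle control mean in one or both replicates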
The depositor's hits bear a star; / = not tested or not shown.

SMILES | ROMK mod | Pf gametocyte | Biofilm kill mix | ROMK hit retest
O=c1[nH]c(CN2CCN(S(=O)(=O)/C=C/c3ccccc3)CC2)nc2cc(Cl)ccc12 | / | -7.9 | 14.3 | /
COc1ccc(-c2ccnc(-c3ccncc3)n2)cc1 | 2.14 | -5.1 | 32.9 | /
CCOC(=O)C(=O)c1csc(NC(=O)CCSc2ccc(C)cc2)n1 | 0.00613 | -13.0 | 6.2 | /
N#C/C(=C\c1cccnc1)C(=O)Nc1cccc2ccccc12 | -2.45* | -23.6 | -8.9 | 0.0459*
CCCn1c(CCc2ccccc2)n[nH]c1=S | / | 3.8 | 13.3 | /
CCn1cnc2c([N+](=O)[O-])c(NS(=O)(=O)c3ccc(C)cc3)ccc21 | / | -6.0 | / | /
COc1ccc(OC)c(C2C(C(C)=O)=C(C)Nc3ncnn32)c1 (stereo not drawn) | / | 5.8 | / | /
CCN1CCN(C(=S)c2ccc(-c3ccccc3)cc2)CC1 | -0.439 | -4.9 | 11.5 | /
CCc1nnc(N/N=C/c2c(C)[nH]c3ccccc23)n1N | 1.71 | -14.9 | 15.7 | /
CCOc1ncccc1C(=O)N1CCN(c2cc(Cl)ccc2C)CC1 | 3.28* | / | 8.5 | 0.0805
Cn1cc(CNC(=O)c2cc(-c3ccccc3)nc3ccc(Br)cc23)cn1 | -0.0803 | 0.6 | -9.3 | /
CCOC(=O)N1CCC(n2c(SCC(=O)NCc3ccccc3)nc3ccccc3c2=O)CC1 | 0.212 | -14.1 | / | /
CC1CCN(C(C(=O)NC2CCCCC2)c2cc3c(cc2[N+](=O)[O-])OCO3)CC1 (stereo not drawn) | -3.06* | -2.9 | 12.0 | 0.06*
CCCNC(=O)c1cc(-c2ccc(Br)cc2)on1 | / | / | / | 0.0804
O=c1cc(-c2ccc([N+](=O)[O-])cc2)c2ccc(O)cc2o1 | -0.306 | 3.7 | 17.9 | /
COc1ccccc1-c1cc(C(=O)Nc2cccnc2)no1 | 5.13* | 3.5 | / | 0.0813
O=[N+]([O-])/C=C\c1ccc(N2CCCC2)c(F)c1 | / | / | 12.6 | 0.0421*
O=C(COC(=O)C1CC2C=CC1C2)Nc1cccc(S(=O)(=O)N2CCOCC2)c1 (stereo not drawn) | / | 8.1 | 6.8 | 0.0869
CCCCCOC(=O)c1[nH]c2c(c1C)C(=O)CC(c1ccco1)C2 (stereo not drawn) | 2.12 | / | 8.2 | 0.0852
O=C1Nc2ccccc2/C1=C/C(=O)c1cccs1 | -5.62* | -27.9 | / | 0.0387*
Cc1ccc(-c2csc3ncn(Cc4ccc(C(=O)O)cc4)c(=O)c23)cc1C | / | -1.4 | -2.7 | /
COc1cc2c(cc1OC)CN(CC(=O)Nc1ccc3c(c1)OC(F)(F)O3)CC2 | 2.48* | / | / | 0.0784
Cc1ccnc(NS(=O)(=O)c2ccc(NC(=O)CN3C(=O)CCC3=O)cc2)n1 | 2.57* | 3.9 | 1.7 | 0.0819
COc1cc(OC)cc(-c2c(-c3cccs3)c3cc(-c4ccc5[nH]ccc5c4)ccc3n2C)c1 | / | -7.6 | / | /
CCOc1ccccc1N(CC(=O)N1CCCC1)S(C)(=O)=O | / | -4.9 | / | /
SMILES | ROMK mod | Pf gametocyte | Biofilm kill mix | ROMK hit retest
CCN(CC)C(=O)c1sc2c(c1C)c(=O)n(-c1ccc(C)c(C)c1)c(=O)n2CC(=O)NCC1CCCO1 (stereo not drawn) | -0.286 | -4.8 | 7.4 | /
CCC(C)(C)C1CCc2[nH]nc(C(=O)NC(C)C)c2C1 (stereo not drawn) | / | -33.4 | / | /
CC1CCCN(c2ccc([N+](=O)[O-])cc2C(=O)c2ccccc2)C1 (stereo not drawn) | 2.28 | -2.6 | 9.6 | 0.0903
Cc1ccccc1C(N)c1ccncc1 (stereo not drawn) | / | 9.1 | / | /
COc1cc(NC(=O)C2CCCN2C(=O)OCc2ccccc2)cc(OC)c1 (stereo not drawn) | -0.237 | 5.3 | / | /
C=CCNc1nc(N)c(C(=C(C#N)C#N)c2ccc(Br)cc2)s1 | -0.69 | -19.4 | 8.6 | /
O=C1NC(=S)S/C1=C\c1coc2ccc(O)cc2c1=O | / | -26.6 | 21.1 | 0.0319*
O=C(NNc1cccc(Cl)n1)Nc1ccc(F)cc1 | -0.989 | 1.0 | 17.4 | /
O=S(=O)(Nc1nc2c(s1)CCCC2)c1ccc(Br)cc1 | -3.15* | -8.9 | -8.4 | 0.0759
C[C@H]1CCC(=O)N([C@H](CSc2ccc(Br)cc2)Cc2ccccc2)CC1 | / | -4.2 | / | /
N/C(=N\OC(=O)Cc1ccccc1)c1ccccc1Cl | 0.38 | 11.3 | 6.6 | /
COc1ccc(NC(=S)N(CCCN2CCC(C)CC2)Cc2cccs2)cc1Cl | -5.16* | -3.1 | 1.3 | 0.0553*
O=C(CN1CCCCCC1)NN(Cc1ccccc1)c1ccccc1 | -0.593 | -7.3 | 6.6 | /
Cc1nc2ccc(Nc3ccncc3)cc2s1 | -0.353 | -21.9 | 11.4 | /
CCNC(=O)COc1ncnc2scc(-c3ccc(F)cc3)c12 | 0.0567 | 7.5 | -2.5 | /
CC(C)CNC(=O)c1cnn2c(C(F)(F)F)cc(C(F)(F)F)nc12 | / | -19.0 | 9.2 | /
